Assay [1] in a line: Inhibition of NADH-ubiquinone oxidoreductase in bovine heart mitochondria after 5 mins by spectrophotometric analysis. Set-up: species or system Bos taurus. The gist of the method: (§1)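 Bovine heart submitochondrial particles, 12 µg, incubated 5 min at 39 °C with compound in 50 mM phosphate pH 7.4, 0.25 M sucrose, 1 mM MgCl₂, 2 mM KCN, plus antimycin A. Reaction started with 50 µM NADH and 50 µM coenzyme Q₁; NADH loss read at 340 nm. K_I derived. Mean of three experiments in triplicate.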

Assay [2] is filed under the species Bos taurus. Nature of the assay: Inhibition of NADH oxidase activity of bovine heart mitochondrial […] at 10 uM after 5 mins by spectrophotometric analysis relative to control; values are per cent of control.
Assay [3] can be described thus: Effect on total ATP level in CoQ10-deficient human GM17932 cells at 10 uM after 48 hrs by bioluminescence assay relative to control. Type of assay: functional. The gist of the method:
(§2)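 Lymphocytes were adapted to glucose-free RPMI with 25 mM galactose for at least one week. Cells at 2 × 10⁵ cells/mL were given compound at final 5, 10 or 25 µM for 48 h at 37 °C, 5% CO₂. Total intracellular ATP was measured by luciferase bioluminescence kit and expressed as % of untreated control.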

In assay [4] the test system is CCRF-CEM. Nature of the assay: Antioxidant activity in human CCRF-CEM cells assessed as suppression of diethyl maleate-induced ROS generation at 0.25 uM preincubated for 18 hrs prior to diethyl maleate-challenge measured after 1 hr by FACS flow cytometric analysis in presence of DCFH-DA. Type of assay: functional, cell-based. The gist of the method: (§3)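 Lymphocytes (Coriell, RPMI with 15% FBS) or CCRF-CEM cells (RPMI with 10% FBS), 2.5 × 10⁵ cells/mL, exposed to compounds for 18 h at 37 °C, then 5 mM diethyl maleate for 1 h. Cells washed in PBS, loaded with 10 µM DCFH-DA in PBS/10 mM glucose for 25 min at 37 °C in the dark. DCF read by flow cytometry (488 nm excitation, 530 nm emission). Mean ± S.E.M., three experiments in duplicate.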
For orientation: Flow cytometry measures light scatter and fluorescence of single cells or particles in a stream.

Assay [5] deals with GM15850. Nature of the assay: Effect on total ATP level in Friedreich's ataxia disease patient GM15850 cells at 10 uM after 48 hrs by bioluminescence assay relative to control. Type of assay: functional, Homo sapiens. Summed up: as §2
Assay [6] is filed under the species Bos taurus. Nature of the assay: Inhibition of NADH oxidase activity of bovine heart mitochondrial […] at 5 uM after 5 mins by spectrophotometric analysis relative to control; values are per cent of control.
The nature of assay [7]: Effect on total ATP level in Leber's optic atrophy disease patient GM10744 cells at 10 uM after 48 hrs by bioluminescence assay relative to control. Type of assay: functional, Homo sapiens. The gist of the method: as §2
The test system of assay [8] is CCRF-CEM. Nature of the assay: Antioxidant activity in human CCRF-CEM cells assessed as suppression of diethyl maleate-induced ROS generation preincubated for 18 hrs prior to diethyl maleate-challenge measured after 1 hr by FACS flow cytometric analysis in presence of DCFH-DA. Type of assay: functional, cell-based. Summed up: as §3
Assay [9] has as its system CCRF-CEM. Briefly: Antioxidant activity in human CCRF-CEM cells assessed as suppression of diethyl maleate-induced ROS generation at 2.5 uM preincubated for 18 hrs prior to diethyl maleate-challenge measured after 1 hr by FACS flow cytometric analysis in presence of DCFH-DA. Type of assay: functional, cell-based. Summed up:
as §3

Assay [10] is filed under the species Bos taurus. Briefly: Inhibition of NADH-ubiquinone oxidoreductase in bovine heart mitochondria after 5 mins by spectrophotometric analysis relative to control. Summed up: as §1
The test system of assay [11] is GM15850. Nature of the assay: Effect on total ATP level in Friedreich's ataxia disease patient GM15850 cells at 5 uM after 48 hrs by bioluminescence assay relative to control. Type of assay: functional, Homo sapiens. The gist of the method:
as §2

Assay [12] can be described thus: Effect on total ATP level in Leber's optic atrophy disease patient GM10744 cells at 25 uM after 48 hrs by bioluminescence assay relative to control. Type of assay: functional, Homo sapiens. The gist of the method: as §2
Assay [13] can be described thus: Effect on total ATP level in CoQ10-deficient human GM17932 cells at 25 uM after 48 hrs by bioluminescence assay relative to control. Type of assay: functional. Summed up: as §2
Assay [14] concerns GM15850. Nature of the assay: Effect on total ATP level in Friedreich's ataxia disease patient GM15850 cells at 25 uM after 48 hrs by bioluminescence assay relative to control. Type of assay: functional, Homo sapiens. Summed up:
as §2

For assay [15], the species on record is Bos taurus. Briefly: Inhibition of NADH oxidase activity of bovine heart mitochondrial […] at 1 uM after 5 mins by spectrophotometric analysis relative to control; values are per cent of control.
The species named for assay [16] is Homo sapiens. Briefly: Antioxidant activity in Leber's optic atrophy disease patient GM10744 cells assessed as suppression of diethyl maleate-induced ROS generation at 0.025 to 2.5 uM preincubated for 18 hrs prior to diethyl maleate-challenge measured after 1 hr by FACS flow cytometric analysis in presence of DCFH-DA. Type of assay: functional. The gist of the method: as §3

The species entered for assay [17] is Homo sapiens. Nature of the assay: Antioxidant activity in Alzheimer's disease patient AG06849 cells assessed as suppression of diethyl maleate-induced ROS generation at 0.025 to 2.5 uM preincubated for 18 hrs prior to diethyl maleate-challenge measured after 1 hr by FACS flow cytometric analysis in presence of DCFH-DA. Type of assay: functional. Summed up: as §3

The nature of assay [18]: Effect on total ATP level in Leber's optic atrophy disease patient GM10744 cells at 5 uM after 48 hrs by bioluminescence assay relative to control. Type of assay: functional, Homo sapiens. Summed up:
as §2

Assay [19] in a line: Effect on total ATP level in CoQ10-deficient human GM17932 cells at 5 uM after 48 hrs by bioluminescence assay relative to control. Type of assay: functional. Summed up:
as §2

The species named for assay [20] is Homo sapiens. Briefly: Cytoprotective activity against diethyl maleate-induced oxidative stress in Parkinson's disease patient GM15010 cells assessed as cell viability at 0.5 uM preincubated for 15 hrs prior to diethyl maleate-challenge measured after 6 hrs by hemocytometer-based assay. Type of assay: functional. The gist of the method:
(§4)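 Cells seeded at 5 × 10⁵ cells/mL, preincubated with 0.5 or 2.5 µM compound at 37 °C, 5% CO₂, then given 5 mM diethyl maleate for 6 h. Viable cells counted by trypan blue exclusion on a hemocytometer. Viability expressed as % of untreated control. Three independent experiments in triplicate, mean ± S.E.M.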

For assay [21], the species on record is Homo sapiens. Briefly: Cytoprotective activity against diethyl maleate-induced oxidative stress in Alzheimer's disease patient AG06849 cells assessed as cell viability at 0.5 uM preincubated for 15 hrs prior to diethyl maleate-challenge measured after 6 hrs by hemocytometer-based assay. Type of assay: functional. Summed up: as §4
For assay [22], the species on record is Homo sapiens. Briefly: Cytoprotective activity against diethyl maleate-induced oxidative stress in Leber's optic atrophy disease patient GM10744 cells assessed as cell viability at 0.5 uM preincubated for 15 hrs prior to diethyl maleate-challenge measured after 6 hrs by hemocytometer-based assay. Type of assay: functional. The gist of the method:
as §4

The species named for assay [23] is Homo sapiens. Nature of the assay: Cytoprotective activity against diethyl maleate-induced oxidative stress in Leigh's syndrome patient GM13740 cells assessed as cell viability at 0.5 uM preincubated for 15 hrs prior to diethyl maleate-challenge measured after 6 hrs by hemocytometer-based assay. Type of assay: functional. Summed up: as §4
Assay [24] relates to GM15850. Briefly: Cytoprotective activity against diethyl maleate-induced oxidative stress in Friedreich's ataxia disease patient GM15850 cells assessed as cell viability at 0.5 uM preincubated for 15 hrs prior to diethyl maleate-challenge measured after 6 hrs by hemocytometer-based assay. Type of assay: functional. The conditions noted are these: Homo sapiens. Summed up:
as §4

The test system of assay [25] is CCRF-CEM. Briefly: Cytoprotective activity against diethyl maleate-induced oxidative stress in human CCRF-CEM cells assessed as cell viability at 0.5 uM preincubated for 15 hrs prior to diethyl maleate-challenge measured after 6 hrs by hemocytometer-based assay. Type of assay: functional. Summed up:
as §4

In assay [26] the test system is CCRF-CEM. Nature of the assay: Antioxidant activity in human CCRF-CEM cells assessed as suppression of diethyl maleate-induced ROS generation at 0.25 to 2.5 uM preincubated for 18 hrs prior to diethyl maleate-challenge measured after 1 hr by FACS flow cytometric analysis in presence of DCFH-DA. Type of assay: functional, cell-based. The gist of the method:
as §3

Structures are written as SMILES. Calls of active or inactive are those of the source. No cut-off for these calls is given here. Bounds are passed on as bounds.

As for `Cc1nc(N(C)C)nc(CCCCCCCCCCO)c1O`, the IC50 (as a rule, the concentration that inhibits the measured activity by half) in assay [1] turned out to be 1 µM. Also, the Ki (usually a measure of affinity in units of concentration, obtained from inhibition or displacement) in assay [1] was 0.7 µM. Further, the values for the residual activity in [2], in assay [6] and in assay [15] were 15%, 22% and 50%, respectively. In addition, the Activity in assay [3] is 86.1%; in [5] it was 46.3%; in assay [7], 45.6%; in assay [8], “Dose-dependent effect”; in assay [11], 77.2%; in [12] it was 20.7%. Besides, the Activity in assay [13] was found to be 46.4%; in assay [14], 27.7%; in assay [18] it was 75.5%; in assay [19] it was 98.8%. For the same molecule, the result in assay [4], in assay [9], in assay [16] and in assay [17] was Active. Moreover, the Imax in assay [10] amounted to 85%.

In the case of `CCCCCCCCCCC1=C(C)C(=O)C(OC)=C(OC)C1=O` [DECYLUBIQUINONE], the outcome in [20], in assay [21], in assay [4], in assay [9], in assay [22] and in assay [23] was Active. Moreover, the outcome in assay [16], in assay [24], in assay [17] and in assay [25] was Active. The half-inhibitory concentration (IC50) in assay [1] is > 200 µM. Also, the Ki in [1] was > 200 µM. Further, the results for the residual activity in [2], in assay [6] and in [15] were 61.5%, 82.4% and 93%, respectively. Moreover, the Activity in assay [3] was 86.2%; in assay [5], 76.4%; in [7] it was 63.4%; in [8] it was “Dose-dependent effect”; in [11], 92.8%; in assay [12] it was 47%. Besides, the Activity in [13] amounted to 71.1%; in assay [14], 62.7%; in assay [18], 75.1%; in assay [19], 100%.

With `CCCCCCCCCCCCCCCCc1nc(N(C)C)nc(C)c1O`, the outcome in assay [20], in assay [21], in assay [22], in [23], in assay [16] and in assay [24] was Active. The outcome in [17], in assay [26] and in assay [25] was Active. Besides, the IC50 in assay [1] is 198 µM. The same molecule registered an inhibition constant Ki in assay [1] of 141 µM. Further, the residual activity – broadly, the activity still measured, relative to the control – in assay [2] was determined as 76.9%; in assay [6], 88.6%; in assay [15], 96.2%. The Activity is 103% in assay [3]; 90.3% in [5]; 95.6% in [7]; “Dose-dependent effect” in assay [8]; 95.3% in assay [11]; 83.4% in assay [12]. The Activity amounted to 95% in assay [13], 74.7% in [14], 102.7% in assay [18] and 108.2% in [19]. This molecule gave an Imax in assay [10] of 84%.

For the molecule `CCCCCCCCCCc1nc(N(C)C)nc(C)c1O`, the outcome in assay [20], in assay [21], in [22], in assay [23], in [16] and in assay [24] was Active. Moreover, the result in assay [17], in [26] and in assay [25] was Active. For the same molecule, the 50% inhibitory concentration (IC50) in [1] worked out at 2 µM. The same molecule yielded an inhibition constant Ki in assay [1] of 1.4 µM. The residual activity in assay [2] turned out to be 3.9%; in assay [6] it was 17.7%; in assay [15], 35.4%. Besides, the Activity in [3] was 97.1%; in [5], 74.4%; in assay [7] it was 75%; in assay [8], “Dose-dependent effect”; in assay [11], 83.3%; in assay [12] it was 40.6%. The Activity in assay [13] is listed as 72.4%; in assay [14] it was 42.2%; in assay [18], 95.6%; in assay [19], 105.2%. The molecule also gave an Imax in [10] of 88%.

The values above are taken from ChEMBL document CHEMBL2396633, “Effects of cytoprotective antioxidants on lymphocytes from representative mitochondrial neurodegenerative diseases” (Bioorg Med Chem, 2013).
